{"data": "Results pooled from the literature", "read-out": "enzyme activity", "action": "inhibitor", "SRC": "Proto-oncogene tyrosine-protein kinase Src (SRC, Homo sapiens, UniProt P12931)", "SRC T341M": "Proto-oncogene tyrosine-protein kinase Src (SRC, Homo sapiens, UniProt P12931, T341M)", "note": "Each line is one published result; the experiments were not run side by side."}
{"SMILES": "Oc1cccc(-c2nc(N3CCOCC3)c3oc4ncccc4c3n2)c1", "target": "SRC", "conditions": "10 µM", "remaining activity": "99%"}
{"SMILES": "CCCOc1ccc(OC)c(F)c1C(=O)c1ccc(C(=O)N[C@@H]2CNC[C@H]2NC(=O)c2ccc3[nH]ncc3c2)cc1", "target": "SRC T341M", "conditions": "10 µM", "remaining activity": "53%"}
{"SMILES": "COc1cc(Nc2cnc(C#N)c(O[C@H](C)CN(C)C)n2)ncc1-c1cnn(C)c1", "target": "SRC", "test": "radiometric", "conditions": "1 µM", "remaining activity": "81%"}
{"SMILES": "Cc1ccc(C(=O)Nc2ccc(CN3CCN(C)CC3)c(C(F)(F)F)c2)cc1C#Cc1cnc2cccnn12", "target": "SRC", "conditions": "23.5 nM", "remaining activity": "12%"}
{"SMILES": "Cc1ccc(NC(=O)c2ccc(C)c(C(F)(F)F)c2)cc1C#Cc1nn(C2CCC(O)CC2)c2ncnc(N)c12 (stereo not drawn)", "target": "SRC T341M", "conditions": "10 µM", "remaining activity": "20%"}
{"SMILES": "Cc1[nH]c(/C=C2\\C(=O)Nc3ccc(F)cc32)c(C)c1C(=O)N[C@H]1CCN(C(=O)N(C)C)C1", "target": "SRC", "conditions": "0.1 µM", "remaining activity": "109%"}
{"SMILES": "CC(C)(O)[C@H]1CC[C@H](Nc2ccc3ncc(-c4cccc(C(F)(F)F)c4)n3n2)CC1", "target": "SRC", "conditions": "1 µM", "remaining activity": "27.9%"}
{"SMILES": "Cc1sc(C(=O)NC2COC2)cc1-n1cc(NC(=O)Nc2c(F)cccc2Cl)cn1", "target": "SRC", "conditions": "10 µM", "remaining activity": "96.6%"}
{"SMILES": "FC(F)c1nc2ccccc2n1-c1nc(N2CCOCC2)nc(N2CCOCC2)n1", "target": "SRC", "conditions": "10 µM", "remaining activity": "104%"}
{"SMILES": "O=c1cc(-c2cccc3c2Sc2ccccc2S3)oc(N2CCOCC2)c1", "target": "SRC", "conditions": "0.5 µM", "remaining activity": "106%"}
{"SMILES": "CC(C)(C)c1nc2c(s1)c1nc(N)ncc1c1ccc(NS(=O)(=O)c3c(F)cccc3F)c(F)c12", "target": "SRC", "test": "radiometric", "conditions": "1 µM", "remaining activity": "89%"}
{"SMILES": "CC(C)(C)C(=O)c1sc(NC2CCCCC2)nc1N", "target": "SRC", "conditions": "10 µM", "remaining activity": "99%"}
